Measured values taken from ChEMBL document CHEMBL3745659, “Synthesis and Characterization of 4,11-Diaminoanthra[2,3-b]furan-5,10-diones: Tumor Cell Apoptosis through tNOX-Modulated NAD(+)/NADH Ratio and SIRT1” (J Med Chem, 2015).
Active and inactive are the calls of the source. The calls are words filed in the database; no cut-off is given here.

Tests used:
AGS [1] = test: Upregulation of acetylated p53 level in human AGS cells at 1 and 5 uM after 24 hrs by Western blot analysis; assay type: functional, cell-based
[2] = target: T1, DNA topoisomerase 1 (Homo sapiens) (UniProt P11387); test: Inhibition of Top1 (unknown origin)-mediated relaxation of pBR322 DNA at 2.5 uM incubated for 30 mins by ethidium bromide staining-based gel electrophoresis assay
T1 sequence (whole entry): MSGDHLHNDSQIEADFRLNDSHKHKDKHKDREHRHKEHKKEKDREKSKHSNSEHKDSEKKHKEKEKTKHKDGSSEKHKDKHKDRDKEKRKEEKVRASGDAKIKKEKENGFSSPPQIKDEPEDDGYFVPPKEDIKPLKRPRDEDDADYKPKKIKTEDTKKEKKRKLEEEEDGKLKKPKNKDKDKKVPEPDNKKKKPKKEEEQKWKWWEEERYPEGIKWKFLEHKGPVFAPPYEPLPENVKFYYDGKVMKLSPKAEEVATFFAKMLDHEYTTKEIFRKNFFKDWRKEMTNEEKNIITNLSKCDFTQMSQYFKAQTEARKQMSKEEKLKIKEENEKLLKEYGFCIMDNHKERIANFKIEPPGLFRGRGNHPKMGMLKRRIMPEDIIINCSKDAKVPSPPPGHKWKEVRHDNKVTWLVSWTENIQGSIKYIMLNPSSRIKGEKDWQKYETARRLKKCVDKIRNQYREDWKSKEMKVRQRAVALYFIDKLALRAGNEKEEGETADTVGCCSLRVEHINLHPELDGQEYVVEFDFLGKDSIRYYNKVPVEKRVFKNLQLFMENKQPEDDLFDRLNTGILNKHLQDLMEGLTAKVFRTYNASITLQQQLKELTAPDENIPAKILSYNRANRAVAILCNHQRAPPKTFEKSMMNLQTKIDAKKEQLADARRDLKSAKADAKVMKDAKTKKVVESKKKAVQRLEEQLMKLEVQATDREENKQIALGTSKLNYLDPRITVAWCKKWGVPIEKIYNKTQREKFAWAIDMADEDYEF
In short: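 Supercoiled pBR322 plasmid treated with Top1 without drug or with compound at 0.5, 2.5 or 10 µM; camptothecin as reference; relaxation assessed by gel electrophoresis.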

[3] = target: DNA topoisomerase 2-alpha (Homo sapiens) (UniProt P11388); test: Inhibition of Top2 (unknown origin)-mediated relaxation of pBR322 DNA at 0.1 to 2.5 uM incubated for 30 mins by ethidium bromide staining-based gel electrophoresis assay
Chain of DNA topoisomerase 2-alpha (Homo sapiens) (P11388 whole entry): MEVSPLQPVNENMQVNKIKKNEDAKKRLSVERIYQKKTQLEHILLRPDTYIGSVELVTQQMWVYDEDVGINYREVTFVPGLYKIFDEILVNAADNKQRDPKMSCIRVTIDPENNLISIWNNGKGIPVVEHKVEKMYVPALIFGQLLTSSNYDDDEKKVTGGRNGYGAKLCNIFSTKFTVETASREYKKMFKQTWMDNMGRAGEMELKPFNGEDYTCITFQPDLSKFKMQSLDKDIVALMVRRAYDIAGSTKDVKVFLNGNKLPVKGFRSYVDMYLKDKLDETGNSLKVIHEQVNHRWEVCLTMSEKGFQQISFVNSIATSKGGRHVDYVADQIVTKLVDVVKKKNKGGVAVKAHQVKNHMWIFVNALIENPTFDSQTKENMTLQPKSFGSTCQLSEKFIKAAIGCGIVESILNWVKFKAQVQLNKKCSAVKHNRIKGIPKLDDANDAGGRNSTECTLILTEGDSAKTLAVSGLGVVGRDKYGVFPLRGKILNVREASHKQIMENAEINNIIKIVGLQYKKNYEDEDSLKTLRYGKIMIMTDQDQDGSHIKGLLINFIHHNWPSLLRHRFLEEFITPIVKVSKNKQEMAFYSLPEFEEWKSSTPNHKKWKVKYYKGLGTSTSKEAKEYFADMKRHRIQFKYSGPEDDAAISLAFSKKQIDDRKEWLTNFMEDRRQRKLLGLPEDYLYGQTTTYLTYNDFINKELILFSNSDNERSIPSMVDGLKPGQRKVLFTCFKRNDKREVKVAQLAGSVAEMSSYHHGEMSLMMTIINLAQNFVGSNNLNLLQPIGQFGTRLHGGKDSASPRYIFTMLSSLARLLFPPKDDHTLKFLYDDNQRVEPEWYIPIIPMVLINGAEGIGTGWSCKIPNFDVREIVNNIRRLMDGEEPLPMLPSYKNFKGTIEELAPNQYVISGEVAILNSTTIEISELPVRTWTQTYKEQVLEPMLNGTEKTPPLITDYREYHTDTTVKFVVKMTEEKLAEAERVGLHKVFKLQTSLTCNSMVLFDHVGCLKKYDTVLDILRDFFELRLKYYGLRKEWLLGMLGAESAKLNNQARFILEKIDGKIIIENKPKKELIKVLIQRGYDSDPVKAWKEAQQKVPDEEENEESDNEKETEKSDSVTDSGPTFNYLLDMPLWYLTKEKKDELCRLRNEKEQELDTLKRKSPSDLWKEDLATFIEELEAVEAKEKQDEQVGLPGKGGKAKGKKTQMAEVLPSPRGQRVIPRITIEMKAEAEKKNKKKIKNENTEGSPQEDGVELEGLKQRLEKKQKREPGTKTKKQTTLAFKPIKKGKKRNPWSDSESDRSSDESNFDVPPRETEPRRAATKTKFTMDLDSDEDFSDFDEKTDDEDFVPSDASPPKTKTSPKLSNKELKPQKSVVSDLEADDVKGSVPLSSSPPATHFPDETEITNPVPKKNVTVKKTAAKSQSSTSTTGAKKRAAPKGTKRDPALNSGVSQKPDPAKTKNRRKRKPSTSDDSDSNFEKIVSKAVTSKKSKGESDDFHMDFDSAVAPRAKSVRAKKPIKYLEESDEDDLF

K562 = test: Resistance index, ratio of IC50 for human K562/4 cells to IC50 for human K562 cells; assay type: functional
AGS [4] = test: Induction of apoptosis in human AGS cells assessed as late apoptotic cells at 0.05 uM after 24 hrs by annexin V-FITC staining-based flow cytometric analysis (Rvb=0.3%); assay type: functional
In short: (§1)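 AGS cells exposed to compound for 24 h; Annexin V-FITC staining and flow cytometry used to give percentage of apoptotic cells; mean ± S.E. from at least three independent experiments.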

[5] = target: T2, NAD-dependent protein deacetylase sirtuin-1 (Homo sapiens) (UniProt Q96EB6); test: Inhibition of human recombinant SIRT1 deacetylase activity using Arg-His-Lys-Lys(epsilon-acetyl)-AMC as substrate at 5 uM incubated for 45 mins by fluorescence analysis
T2 sequence (whole entry): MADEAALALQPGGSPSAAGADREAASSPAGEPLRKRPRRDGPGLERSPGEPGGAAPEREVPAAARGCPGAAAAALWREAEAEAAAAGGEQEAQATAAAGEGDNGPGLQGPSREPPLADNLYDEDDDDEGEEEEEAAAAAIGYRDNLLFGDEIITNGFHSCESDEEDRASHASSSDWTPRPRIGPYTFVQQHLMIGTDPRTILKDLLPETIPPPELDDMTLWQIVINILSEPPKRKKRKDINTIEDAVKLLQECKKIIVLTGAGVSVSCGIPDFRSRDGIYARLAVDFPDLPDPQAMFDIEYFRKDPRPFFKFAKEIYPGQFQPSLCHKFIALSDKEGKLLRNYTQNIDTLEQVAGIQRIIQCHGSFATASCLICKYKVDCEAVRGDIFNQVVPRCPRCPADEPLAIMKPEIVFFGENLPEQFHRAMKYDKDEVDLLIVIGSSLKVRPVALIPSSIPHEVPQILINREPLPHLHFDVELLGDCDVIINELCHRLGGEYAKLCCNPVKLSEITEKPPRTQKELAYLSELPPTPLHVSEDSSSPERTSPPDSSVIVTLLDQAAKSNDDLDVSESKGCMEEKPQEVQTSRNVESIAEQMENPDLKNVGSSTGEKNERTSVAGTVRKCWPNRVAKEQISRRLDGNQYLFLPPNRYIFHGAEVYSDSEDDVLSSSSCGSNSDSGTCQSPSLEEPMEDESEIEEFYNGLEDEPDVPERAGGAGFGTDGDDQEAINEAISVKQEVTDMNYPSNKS

[6] = Drug uptake in human K562/4 cells at 3 uM incubated for 2 hrs by flow cytometric analysis; assay type: ADME, cell-based; settings: k562/4, 2 h
In short: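 K562 and K562/4 cells incubated 2 h with 3 µM compound; uptake measured by flow cytometry as ratios (arbitrary units) of mean fluorescence channels of the histograms; verapamil (10 µM), a Pgp transport blocker, added 30 min before compound where used.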

AGS [7] = test: Induction of apoptosis in human AGS cells assessed as early apoptotic cells at 0.1 uM after 24 hrs by annexin V-FITC staining-based flow cytometric analysis (Rvb=7.2%); assay type: functional; in short: as §1

inhibition [2]: Active
inhibition [3]: Active
inhibition [5]: Active
Drug uptake [6]: Active
Compound: CNCCNc1c2c(c(NCCNC)c3occc13)C(=O)c1ccccc1C2=O
Activity (AGS [1]): Active
Ratio IC50 (K562): 0.71
Activity (AGS [4]): 0.7%
Activity (AGS [7]): 25.1%
